Compound activity from PubChem BioAssay.
tim10-1 inh – inhibits growth of tim10-1 mutant yeast; S. cerevisiae tim10-1 ts strain growth, BacTiter-Glo, 24 h; inhibition, % at 20 µM; actives 2.2% (n = 330,000); AID 463190;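 active = inhibition of at least 40%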;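 also: mutant grown at 25 °C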
XBP1 UPR activ – activators of adaptive arm of unfolded protein response (XBP1). activation, % at 20 µM. AID 463104. CHO-XBP1 luciferase reporter, IRE1-XBP1 UPR activation, luminescence; percent of tunicamycin response, DMSO as zero. actives 0.33% (n = 330,000);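 active = versus positive control, 20 µM dose yields 30% or more activation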
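Signal: luciferase luminescence; Assay system: CHO-XBP1 luciferase reporter cells; Amount: one thousand reporter cells per well; Dosing: 20 µM single concentration, DMSO 1%; Benchmarks: high control tunicamycin 10 µg/mL final, low control DMSO vehicle only; Schedule: 6 h compound exposure at 37 °C, 5% CO2; Evaluation: percent activation relative to tunicamycin reference.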
tim23-1 inh – inhibits growth of tim23-1 mutant yeast; actives 1.3% (n = 330,000); inhibition, % at 20 µM; S. cerevisiae tim23-1 growth, BacTiter-Glo luminescence, 24 h;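 active = growth inhibition of the mutant yeast at or above 50%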;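 also: temperature-sensitive mutant grown at 25 °C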
TIM10 inh – TIM10 yeast growth inhibition; actives 1.4% (n = 330,000); AID 463195; inhibition, % at 10 µM; S. cerevisiae TIM10 strain growth, BacTiter-Glo luminescence, 24 h;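 active = inhibition of 40% or more at the single tested concentration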;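 also: wild-type TIM10 isogenic control strain grown at permissive 25 °C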
UPR CHOP act – apoptotic UPR (CHOP) activation. CHO-CHOP luciferase reporter, luminescence; percent of tunicamycin response over DMSO baseline. activation, % at 10 µM. actives 0.34% (n = 330,000). AID 449763;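 active = at 10 µM dose, activation of 40% or more, normalized to positive control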
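Dosing – one dose, 10 µM in 0.5% DMSO · System – CHO-CHOP cells, stable luciferase reporter of PERK-eIF2a-CHOP signalling · Input – 500 cells/well · Control set – tunicamycin 10 µg/mL final as positive, DMSO-only wells as negative · Timing – 6 h compound treatment, 37 °C · Measure – % activation vs tunicamycin · Technique – luminescence read with Steady-Glo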
tim23-1 confirm – tim23-1 yeast growth inhibition, confirmed; shares compounds with tim23-1 inh; S. cerevisiae tim23-1 growth, BacTiter-Glo luminescence, 24 h; inhibition, % at 20 µM; actives 83% (n = 4,400);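 active = inhibition above about 39% in either of two replicate wells at 20 µM, limit read from the data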;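 also: temperature-sensitive tim23-1 mutant grown at 25 °C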
Large screens that a line does not name were inactive (follow-up assays come after a bar, where shown). An excerpt weighted towards active compounds, which were near 3.9% of everything screened.

Brc1ccc(CNc2ccc3ncccc3c2)cc1	none
Clc1cccc(-c2ccc3ncnc(NCc4cccs4)c3c2)c1	tim23-1 inh 50.8 | tim23-1 confirm 40.2
COc1ccc(NC(=O)N2C3CCCC2CC(NC(=O)c2ccccc2)C3)cc1 (centres undefined)	none
Cc1cc(-c2onc(C)c2C(=O)Oc2ccc(Cl)cc2)no1	none
COc1ccc(C(=O)N/N=C/c2ccc(OC)c(COc3ccc(F)cc3F)c2)cc1	tim23-1 inh 55 | tim23-1 confirm 40
O=C(O)c1ccc2c(c1)S(=O)(=O)c1cc(Cl)ccc1C2=O	none
COCCn1c(C)cc(/C=C2/SC(=O)N(CC(=O)N3CCCC3)C2=O)c1C	none
O=C1CCCN1S(=O)(=O)c1ccccc1	none
CC(C)(C)C(=O)c1sc(Nc2ccccc2)nc1N	tim23-1 inh 53 | tim23-1 confirm 41
COc1ccc2c(=O)c3c(=O)n(Cc4ccco4)c(-c4ccccc4)nc3oc2c1	tim23-1 inh 59 | tim23-1 confirm 39
C=CCNc1nc2ccccc2nc1NS(=O)(=O)c1ccc(Br)cc1	tim23-1 inh 50 | tim23-1 confirm 54
C=CC[C@]12CCc3ccccc3C1N(c1ccc(C(=O)OCC)cc1)C2=O (some centres undefined)	none
CCN1C(=O)/C(=C/N(C)C)c2ccccc21	none
O=C(CCNC(=O)c1ccc(Br)cc1)Nc1nccs1	none
COc1cc(S(=O)(=O)N2CCOCC2)cc(C(=O)OCC(=O)NC2CCCCC2)c1OC	none
Oc1ccc(Cl)cc1C1=NNC(c2cc(Br)cc3c2OCOC3)C1 (centres undefined)	tim23-1 inh 56 | tim23-1 confirm 56
c1csc(CSc2nnc3sc4ccccc4n23)c1	tim23-1 inh 53.7 | tim23-1 confirm 50.3
COC(=O)c1ccccc1NC(=O)c1ccc(COc2ccccc2)o1	none
CCOC(=O)/C=C/C(=O)OCC(=O)N1CCN(C(=O)c2ccco2)CC1	none
C=CCn1c(Cc2cccs2)nnc1SCC(=O)c1ccc2ccccc2c1	none
O=C(O)c1cccc(N2C(=O)c3cc4cccc(Br)c4cc3C2=O)c1	none | tim23-1 confirm inactive
C#CCOCCOCCOCCNc1nc(N2CCN(C(=O)CCCCCCCCCCNC(=O)[C@H]([C@@H](C)CC)n3cc(CCCCN=C(N)N)nn3)CC2)nc(N2CCN(C(=O)CCCCCCCCCCNC(=O)[C@H](CCCCN)n3cc(C)nn3)CC2)n1	tim23-1 inh 58.0 | tim23-1 confirm 41.4
CNC(=S)N(C)/N=C1/C(=O)N(Cc2c(Cl)cccc2Cl)c2ccccc21	none
CCC1CCCCN1S(=O)(=O)c1ccc(NC(=O)c2ccncc2)cc1 (centres undefined)	tim23-1 inh 79.5 | tim23-1 confirm inactive
Cc1ccc(S(=O)(=O)CC(=O)Nc2nc3ccccc3s2)cc1	none
CC(C)Nc1nc(N)c(C(=O)C23CC4CC(CC(C4)C2)C3)s1	tim23-1 inh 53.1 | tim23-1 confirm 55.7
Cc1ccc2cc(C=O)c(Cl)nc2c1	tim23-1 inh 50 | tim23-1 confirm 48
CC(=O)Oc1cc(OC(C)=O)c2c(=O)c(-c3ccc4c(c3)OCCCO4)c(C)oc2c1	none
COc1ccc(NC(=O)CN(c2ccc(OC)c(Cl)c2)S(=O)(=O)c2ccccc2)c(OC)c1	none
CCCn1nc(C(=O)Nc2ccc3c(c2)OCCO3)c2ccccc2c1=O	none
C#CCSc1nncn1C(=O)/C=C/c1ccccc1	tim23-1 inh 52.1 | tim23-1 confirm 76.8
CCOc1ccc2nc(N/C(N)=N/C(=S)Nc3ccc(C)c(C)c3)nc(C)c2c1	none
CCN1CCN(c2ccc(NC(=O)c3cc(OC)c(OC)c(OC)c3)cc2)CC1	none
N#C/C(=C\c1c[nH]c2ccccc12)C(=O)NC1CCCC1	tim23-1 inh 59 | tim23-1 confirm 44
Cc1ccc(C(=O)N/N=C/c2nc3ccccc3n2C)cc1	tim23-1 inh 53.6 | tim23-1 confirm 38.8
COc1ccc(C/C(N)=N/n2cnnc2)cc1Cl	none
Cc1oc2cc(O)cc(O)c2c(=O)c1-c1ccc2c(c1)OCCCO2	tim23-1 inh 65.3 | tim23-1 confirm 53.0
COc1cccc(C(=O)Nc2ccc(NC(=O)C3CC=CCC3C(=O)O)cc2)c1 (centres undefined)	none
Oc1ccccc1/C=N/NC(=S)NC1CC2C=CC1C2 (centres undefined)	tim23-1 inh 68.9 | tim23-1 confirm 46.0
CCOC(=O)C1CCN(S(=O)(=O)c2c(Cl)ccc3nonc23)CC1	tim23-1 inh 65 | tim23-1 confirm 60
Oc1ccc(Cl)cc1C1=Nc2ccccc2N=C(c2ccco2)C1	none
OC[C@@H]1[C@@H](c2ccc(Cl)cc2)C(c2ccc(F)cc2)=NN1c1ccccc1	tim23-1 inh 56.3 | tim23-1 confirm inactive
CC1(C)CC(=O)c2sc(NC(=O)c3ccccc3)nc2C1	none
COc1ccc(S(=O)(=O)Nc2ccc(-n3cccc3)cc2)cc1	tim23-1 inh 55.2 | tim23-1 confirm 49.7
COc1ccc(CN2CCN(C(=O)c3c(-c4ccccc4)noc3C)CC2)cc1F	none
COC(=O)c1ccc(NS(=O)(=O)c2ccc(S(=O)(=O)N3CCOCC3)cc2)cc1	none
Cc1ccc2[nH]c(=O)c(CN(CC3CCCO3)C(=S)Nc3ccccc3)cc2c1 (centres undefined)	none
COCCOC(=O)C(C#N)c1nc2ccccc2nc1N1CCCC1 (centres undefined)	none
O=C(CCSc1ccc(Cl)cc1)NC12CC3CC(CC(C3)C1)C2	tim23-1 inh 52 | tim23-1 confirm 46
O=C(CSc1nnnn1C1CCCC1)c1ccc2c(c1)OCCO2	tim23-1 inh 53 | tim23-1 confirm 46
Cc1ccc([N+](=O)[O-])cc1NC(=S)NC(=O)C(C)(C)C	none
CCn1c(/C=C2\C(=O)N(C(C)C)c3ccccc32)nc2ccccc2c1=O	tim23-1 inh 56 | tim23-1 confirm 42
CCn1c(N2CCN(S(=O)(=O)c3ccc(OC)cc3)CC2)nc2ccccc21	tim23-1 inh 59 | tim23-1 confirm 44
COc1ccc(-c2c(-c3cc(OC)cc(OC)c3)n(C)c3ccc(-c4ccc(OC)nc4)cc23)cc1	none
Cc1ccc(C(C)C)c2c1C(c1ccc3c(c1)OCO3)CC(=O)O2 (centres undefined)	tim23-1 inh 60.0 | tim23-1 confirm 38.9
O=S(=O)(c1ccsc1)N1CC=C(c2ccccc2)CC1	none
Cc1nnc2n(Cc3ccccc3)c(=O)c3c4c(sc3n12)COC(C(C)C)C4 (centres undefined)	tim23-1 inh 54.9 | tim23-1 confirm inactive
Cc1ccc2c(c1)-n1c(nc3cc(Cl)ccc3c1=O)C(Cc1ccccc1)NC2=O (centres undefined)	none
Clc1ccccc1CNc1ncnc2nc[nH]c12	none
Cc1ccc(C)c(N2CCN(C(=O)c3ccc(N4CCCC4=O)cc3)CC2)c1	none
O=S(=O)(NCc1csc(-c2ccccc2)n1)c1ccc(Cl)s1	tim23-1 inh 53 | tim23-1 confirm 45
O=Cc1cc2cc3c(cc2nc1Cl)OCCO3	tim23-1 inh 73 | tim23-1 confirm 52
Cc1nn(CC(=O)N2c3ccccc3NC(=O)C2(C)C)c(C)c1[N+](=O)[O-]	none
